Assay outcomes: PubChem BioAssay, Johns Hopkins Ion Channel Center
Most compounds without a hit are left out; they make up all but 3.5% or so of the library.
RGS4 pot – RGS4 potentiators or activators, primary screen, cell-based, HEK293 M3R inducible RGS4, calcium flux; carbachol calcium flux Fluo4; stronger effect = lower value; B-score at 10 µM; 310,000 tested, 0.92% active; AID 463111, 2010;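 active = B-score of the integrated calcium signal more than 4 SD below the library mean, with starting fluorescence not abnormally high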;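 also: negative B-score means reduced calcium response which marks RGS4 activation or potentiation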
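Assay system: HEK293 FlpIn-TREx cells, stable M3R, doxycycline-inducible RGS4 / Probe or stimulus: carbachol, ECmax concentration / Times: overnight RGS4 induction, 30 min dye load 37 °C, 20 min compound RT / Signal: kinetic calcium fluorescence imaging with Fluo4-AM dye, 2 µM / Measure: Agonist-evoked peak-minus-minimum fluorescence over baseline, integrated ratio, B score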
MrgX1 antag – antagonists of human MrgX1 receptor, primary screen, HEK293 cells, Fluo-4 calcium flux; BAM8-22 antagonism; stronger effect = lower value; 310,000 tested, 1.3% active; Mas-related G-protein coupled receptor member X1 (Homo sapiens), Q96LB2; B-score at 10 µM;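 active = calcium-response B-score plate-corrected more than 3 library SD below zero, starting fluorescence within 5 deviations, no agonist response on first addition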;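 also: peak minus trough fluorescence over baseline after final BAM8-22 challenge near maximal dose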
Target sequence (Q96LB2 whole entry, looked up): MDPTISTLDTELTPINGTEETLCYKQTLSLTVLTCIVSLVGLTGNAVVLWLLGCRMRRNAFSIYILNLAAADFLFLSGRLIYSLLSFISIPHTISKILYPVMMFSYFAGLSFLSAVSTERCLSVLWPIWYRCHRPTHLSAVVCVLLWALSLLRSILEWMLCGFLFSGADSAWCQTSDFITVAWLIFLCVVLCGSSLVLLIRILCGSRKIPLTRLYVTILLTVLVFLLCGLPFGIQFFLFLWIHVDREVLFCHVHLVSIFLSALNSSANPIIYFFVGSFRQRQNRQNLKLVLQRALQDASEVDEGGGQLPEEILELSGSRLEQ
RGS4 inh – RGS4 inhibitors, primary screen, cell-based, HEK293 M3R inducible RGS4, calcium flux; Fluo-4 calcium flux; stronger effect = higher value; triggered by carbachol at its EC20; B-score at 10 µM; 310,000 tested, 0.45% active; AID 463165, 2010;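 active = B-score, a plate-corrected calcium signal, over three deviations above library mean, with baseline fluorescence within five deviations of library mean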;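 also: RGS4 expression induced by doxycycline in cells with stable M3 receptor; B-score is computed from the integrated fluorescence ratio over baseline after carbachol; higher B-score means a larger calcium signal and so more RGS4 inhibition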
Target sequence (P49798 whole entry, looked up): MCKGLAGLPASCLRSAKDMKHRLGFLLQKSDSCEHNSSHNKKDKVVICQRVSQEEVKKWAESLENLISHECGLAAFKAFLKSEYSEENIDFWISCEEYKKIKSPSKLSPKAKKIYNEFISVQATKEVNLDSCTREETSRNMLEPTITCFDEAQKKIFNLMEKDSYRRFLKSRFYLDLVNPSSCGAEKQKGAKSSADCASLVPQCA
MrgX1 allo act – positive allosteric modulators of MrgX1, primary screen, HEK293 cells, Fluo-4 calcium flux; FDSS; stronger effect = higher value; B-score at 10 µM; 310,000 tested, 0.63% active; AID 588675, 2011;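 active = plate-corrected calcium response at least 3 library SD above typical, normal starting fluorescence, not activating the receptor alone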;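 also: compound read alongside a low EC10 to EC30 dose of BAM8-22 agonist; peak minus trough fluorescence over baseline measured at the second addition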
MrgX1 ag – agonists of human MrgX1 receptor, primary screen, HEK293 cells, Fluo-4 calcium flux; Mas-related G-protein coupled receptor member X1 (Homo sapiens), Q96LB2; Fluo-4 calcium fluorescence, agonist mode; stronger effect = higher value; B-score at 10 µM; 310,000 tested, 0.44% active; AID 588627, 2011;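 active = calcium response B-score plate-corrected fluorescence ratio at least 3 library SD, with starting fluorescence B-score inside 5 SD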
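System: HEK293 cells stably expressing human MrgX1 receptor; Dosing: test compound in the initial addition of three; Schedule: overnight plating, then 30 min 37 °C plus 30 min room-temperature dye loading; Detection: kinetic calcium dye fluorescence, Fluo-4 NW; Controls: per-plate positive and negative controls for Z′ factor.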
RGS4 block valid – enhanced carbachol calcium response, M3R/RGS4 cells, RGS4 inhibitor project, cell-based, validation screen, HEK293 M3R/RGS4, calcium flux; shares compounds with RGS4 inh; 1,700 tested, 65% active; calcium response, % at 10 µM; AID 492999, 2010; carbachol calcium Fluo-4 fluorescence; carbachol added at its EC20; 0 = buffer wells, 100 = carbachol control;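 active = duplicate-averaged calcium response above the buffer-only control mean plus 5 SD of those controls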;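 also: integrated fluorescence ratio F max minus min over baseline F0; higher response in RGS4-induced cells means RGS4 inhibition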
M3R Ca ctr – carbachol calcium response in non-induced M3R cells, confirmation, counter-screen for RGS4 inhibitor project, cell-based, HEK293 M3R | activity (percent), % at 10 µM | shares compounds with RGS4 inh | carbachol calcium Fluo-4; submaximal (EC20) carbachol stimulus; buffer wells 0%, carbachol control wells 100% | 1,900 tested, 20% active; call rule not given here;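 also: RGS4 induction absent so cells express M3R without RGS4; higher means more calcium signal and flags a non-specific hit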
RGS4 inh ctr2 – second counter-screen for RGS4 inhibitors: non-induced cells without carbachol. calcium response (agonist-mode artifact), % at 10 µM. 1,900 tested, 22% active. AID 493001. shares compounds with RGS4 inh. HEK293 M3R/RGS4 non-induced, Fluo-4 calcium, no carbachol; normalised: buffer wells 0%, carbachol wells 100%;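 active = duplicate-averaged calcium rise in uninduced cells above buffer wells' mean plus 5 SD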
Numbers without * were called inactive; i = inactive; / = no result given.

SMILES | RGS4 pot | MrgX1 antag | RGS4 inh | MrgX1 allo act | MrgX1 ag | RGS4 block valid | M3R Ca ctr | RGS4 inh ctr2
Cc1ccc(CNS(=O)(=O)c2ccc(-n3cnnn3)c(C)c2)cc1 | i | i | i | i | i | / | / | /
CCOC(=O)C1(Cc2ccccc2)CCCN(Cc2ccc(OCCO)cc2)C1 (stereo not given) | i | i | i | i | i | / | / | /
Cc1nn(C)c(C(=O)NNC(=S)NC2CCCCC2)c1Br | i | i | 8.47* | i | i | 23.0%* | 32.0%* | i
O=C(Nc1ccc(Br)cc1)c1cccc(S(=O)(=O)Nc2cnc3ccccc3c2)c1 | i | i | 5.89* | i | i | 16.0%* | i | i
CC(=O)Nc1ccc(NC(=S)Nc2ccc(Br)cc2)cc1 | i | i | i | i | i | / | / | /
Cc1ccc(C(CNS(=O)(=O)c2ccc(C)cc2)N2CCN(C)CC2)cc1 (stereo not given) | i | i | i | i | i | / | / | /
CC1c2ccsc2CCN1C(=O)NC(=O)c1ccc(Cl)cc1 (stereo not given) | i | i | i | i | i | / | / | /
C/C(=N\N=C(/N)SC1CC(=O)N(c2ccc(Br)cc2)C1=O)c1cccs1 (stereo not given) | i | i | 10.6* | i | i | 37.0%* | 31.0%* | i
COc1ccc(S(=O)(=O)Nc2ccc(O)c3ccccc23)cc1 | i | i | 6.84* | i | i | 10.5%* | i | i
O=C(COC(=O)CC12CC3CC(CC(C3)C1)C2)Nc1cccnc1Cl | i | i | i | i | i | / | / | /
O=c1[nH]c2ccc(Br)cc2c(-c2ccccc2)c1N1CCOCC1 | i | i | i | i | i | / | / | /
Cn1c(SCC(=O)Nc2ccccc2Br)nnc1-c1cnccn1 | i | i | i | i | i | / | / | /
O=C(C[n+]1ccn(-c2ccccc2)c1)c1ccc([N+](=O)[O-])cc1 | i | i | i | i | i | / | / | /
CC(=O)Nc1cccc(C(=O)/C=C/c2ccc(F)cc2)c1 | i | i | i | i | i | i | i | 10.5%*
COc1ccccc1C(=O)N1CCNC(=O)C1CC(=O)Nc1cccc(C)c1 (stereo not given) | i | i | 5.09* | i | i | i | i | i
O=C(Cc1c(F)cccc1Cl)NCC(=O)OCc1ccccc1 | i | i | i | i | i | / | / | /
O=C(CN1C(=O)COc2ccc(S(=O)(=O)N3CCCCC3)cc21)NCc1ccc(Cl)cc1 | i | i | i | i | i | / | / | /
COc1cc(C2(c3ccc(O)c(OC)c3)C(=O)Nc3c(Br)cc(Br)cc32)ccc1O | i | i | i | i | i | / | i | 34.5%*
Nc1ccc(-c2nc(-c3ccccc3)nc3ccccc23)cc1 | i | i | i | i | i | / | / | /
Cc1ccc(S(C)(=O)=N/C=C2\C(=O)c3sccc3N(C)S2(=O)=O)cc1 (stereo not given) | i | i | 6.42* | i | i | 7.5%* | i | i
Cc1ccc(SC(CC(=O)c2ccc(C)cc2)C(=O)O)cc1 (stereo not given) | i | i | 4.67* | i | i | 8.0%* | i | i
Cc1nnc(Sc2cc(NCCCO)c([N+](=O)[O-])c3nonc23)s1 | i | / | 10.3* | / | / | 21.0%* | i | i
CCC(=O)CCC(=O)c1ccc2ccccc2c1 | i | i | i | i | i | / | / | /
COc1ccc(O[C@H]2C=C[C@@H](c3ccccc3)O[C@@H]2COC(=O)CC/C(C)=N/O[C@@H](C)c2cc(-c3c(C)cc(C)cc3C)no2)cc1 | i | / | i | / | / | / | / | /
COC(=O)c1ccccc1N(C)S(C)(=O)=O | i | i | i | i | i | / | / | /
SMILES | RGS4 pot | MrgX1 antag | RGS4 inh | MrgX1 allo act | MrgX1 ag | RGS4 block valid | M3R Ca ctr | RGS4 inh ctr2
CCOc1cc(/C=C\[N+](=O)[O-])ccc1OCC(=O)Nc1ccccc1C | i | i | 42.7* | i | i | 54.0%* | 47.0%* | i
O=C(CN1C(=O)C(=O)c2ccccc21)c1ccccc1 | i | i | i | i | i | / | / | /
Cc1noc(NS(=O)(=O)c2ccc(NC(=O)c3nn(-c4ccccc4)ccc3=O)cc2)c1C | i | i | i | i | i | i | i | i
C/C(N)=C(/C#N)C(=O)COC(=O)c1cc2c(s1)CCCC2 | i | i | i | i | i | / | / | /
O=C(/C=C/c1cccc(O)c1)c1cccnc1 | i | i | 5.76* | i | i | 8.5%* | i | 10.5%*
NC1=NC2(CCC(c3ccccc3)CC2)n2c(nc3ccccc32)N1 (stereo not given) | i | i | 5.17* | i | i | 58.0%* | i | i
Nc1nc(Nc2ccccc2)nc(NCc2ccco2)c1[N+](=O)[O-] | i | i | i | i | i | i | i | i
O=C(O)CCN1C(=O)/C(=C\c2ccc(-c3nc4ccccc4s3)o2)SC1=S | i | i | i | i | i | i | i | 53.5%*
O=C(/C=C/c1cccnc1)c1ccc([N+](=O)[O-])cc1 | i | i | 6.05* | i | i | 43.0%* | 54.5%* | i
N=C1/C(=C\c2ccc(-c3cc(Cl)cc(Cl)c3)o2)C(=O)N=C2SC=C(c3ccccc3)N12 | i | i | i | i | i | / | / | /
CCOn1c(=O)c(-c2ccc(OC)c(OC)c2)[n+]([O-])c2ccccc21 | i | i | i | i | i | i | i | i
COC(=O)c1sc(N2C(=O)C(=O)/C(=C(/O)c3ccccc3)C2c2ccco2)nc1C (stereo not given) | i | i | i | i | i | i | i | i
Cc1c(/C=N/NC(=O)CNc2ccccc2)c2ccccn2c1C(=O)c1ccc(Cl)cc1 | i | i | 14.8* | i | i | 20.5%* | i | 68.0%*
O=Cc1s/c(=N\S(=O)(=O)c2ccccc2)n(CCCCl)c1Cl | i | / | 5.36* | / | / | 9.0%* | i | 19.5%*
NC(=O)C1=NOC(CNc2ncc(C(F)(F)F)cc2Cl)C1 (stereo not given) | i | i | i | i | i | i | i | i
COc1ccc2[nH]c(=O)c(C(c3nnnn3C(C)(C)C)N(Cc3ccco3)CC3CCCO3)cc2c1 (stereo not given) | i | i | i | i | i | / | i | 7.0%*
